Measurements as given in publication PMC9727797 (Molecular Biology of the Cell, 2022).

How the values were obtained:
[1] = tested on: KIRC-1 cells; assay: Preanaphase spindle monopolarity, KIRC-1 cells; type: cell-based, human
Procedure, shortened: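 TP53–/– RPE-1 and KIRC-1 cells were grown in DMEM with 10% FBS, penicillin and streptomycin; KIRC-1 medium also contained 10 μM STLC. Cells on coverslips were treated overnight with increasing test-compound concentrations or DMSO. They were then methanol-fixed and stained for KIF15, tubulin and DNA. Preanaphase spindles were scored monopolar or bipolar, in triplicate with n = 100 per replicate (± SEM).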

[2] = biological target: T1, KIF15-N420 (Homo sapiens, UniProt Q9NS87); assay: ATP-dependent steady-state ATPase assay; type: biochemical; conditions: 30 μM compound, 3 μM microtubules, fit ± 95% confidence interval
T1 sequence (Q9NS87 1-420 limits assumed): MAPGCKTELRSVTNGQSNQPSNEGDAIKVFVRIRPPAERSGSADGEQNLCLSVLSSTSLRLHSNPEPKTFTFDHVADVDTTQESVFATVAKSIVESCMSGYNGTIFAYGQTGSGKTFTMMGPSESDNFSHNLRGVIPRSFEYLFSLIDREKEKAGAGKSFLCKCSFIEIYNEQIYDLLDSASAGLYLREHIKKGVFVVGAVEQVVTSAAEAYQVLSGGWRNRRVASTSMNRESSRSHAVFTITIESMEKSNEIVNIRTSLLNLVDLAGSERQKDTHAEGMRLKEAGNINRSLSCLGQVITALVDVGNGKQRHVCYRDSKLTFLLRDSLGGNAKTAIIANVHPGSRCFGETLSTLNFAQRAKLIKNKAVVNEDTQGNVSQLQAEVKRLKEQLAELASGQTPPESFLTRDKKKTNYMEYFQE
Procedure, shortened: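 KIF15-N420 ATPase measured by NADH-coupled assay, with absorbance at 340 nm followed over time at 25°C. Rates were divided by active motor concentration. ATP was varied, with microtubules held at 3 μM. Test compound was 30 μM, or an equal volume of DMSO. Michaelis-Menten fits were weighted by 1/SEM, with n = 5–7 per concentration. kcat and Km are reported as fit ± 95% confidence interval.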

[3] = biological target: T1, KIF15-N420; assay: Microtubule-dependent steady-state ATPase assay; type: biochemical; conditions: 2 mM ATP; for kcat, microtubule-dependent ATPase: fit ± 95% CI
Procedure, shortened: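 Microtubule-dependent KIF15-N420 ATPase used an NADH-coupled read-out (A340, 25°C), with rates normalised to active motor concentration. ATP was held at 2 mM and microtubules varied over eight concentrations from 0 to 8 μM. Test compound was at 3, 5, 20 or 30 μM, with a DMSO control. Michaelis-Menten fits were weighted by 1/SEM, n = 6–9 per microtubule concentration. kcat and Km are given as fit ± 95% CI.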

SMILES: COC(=O)c1ccc2c(c1)N(C)S(=O)(=O)c1cnc(SC)nc1-2 [Munesib-1, Methyl 6-methyl-2-(methylthio)-6H-benzo[c]pyrimido[4,5-e][1,2]thiazine-8-carboxylate 5,5-dioxide]
- effect on monopolar spindles compared with Fift-IN ([1]; 75 μM): comparatively modest
- monopolar spindles ([1]; 75 μM): less than 70%
- monopolarity index relative to cells treated with DMSO ([1]; increasing concentrations): concentration-dependent increase
- kcat, ATP-dependent ATPase [2]: 2.6 ± 0.4 s^–1
- kcat, microtubule-dependent ATPase ([3]; 3 μM compound): 8.5 ± 1 s^–1
- kcat, microtubule-dependent ATPase ([3]; 5 μM compound): 8.2 ± 3 s^–1
- kcat, microtubule-dependent ATPase ([3]; 30 μM compound): 11.6 ± 6 s^–1
- mode of inhibition with respect to microtubules [3]: less conclusive
